In ChEMBL document CHEMBL2434966, “Novel N-4-piperazinyl-ciprofloxacin-chalcone hybrids: synthesis, physicochemical properties, anticancer and topoisomerase I and II inhibitory activity” (Eur J Med Chem, 2013):
Values after ≈ are worked out from the molar mass of the structure shown. Active and inactive are the calls of the source. The calls are words filed in the database; no cut-off is given here.

Tests used:
[1] = Aqueous solubility of the compound at pH 6.9 by UV spectroscopic analysis; type: physicochemical; conditions: aqueous solution
Outline: (§1)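 Excess solid (10 mg) shaken in buffer at pH 6.9 or 7.8, 37 °C. The filtrate was diluted into the linear calibration range and dissolved drug measured by UV absorbance at λmax 272 nm. Values are the average of at least three agreeing independent measurements.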

[2] = biological target: T1, DNA topoisomerase 1 (Homo sapiens) (UniProt P11387); assay: Inhibition of human topoisomerase 1-mediated unwinding of pHOT1 plasmid DNA up to 1000 uM after 30 mins by agarose gel electrophoresis
T1 sequence (whole entry): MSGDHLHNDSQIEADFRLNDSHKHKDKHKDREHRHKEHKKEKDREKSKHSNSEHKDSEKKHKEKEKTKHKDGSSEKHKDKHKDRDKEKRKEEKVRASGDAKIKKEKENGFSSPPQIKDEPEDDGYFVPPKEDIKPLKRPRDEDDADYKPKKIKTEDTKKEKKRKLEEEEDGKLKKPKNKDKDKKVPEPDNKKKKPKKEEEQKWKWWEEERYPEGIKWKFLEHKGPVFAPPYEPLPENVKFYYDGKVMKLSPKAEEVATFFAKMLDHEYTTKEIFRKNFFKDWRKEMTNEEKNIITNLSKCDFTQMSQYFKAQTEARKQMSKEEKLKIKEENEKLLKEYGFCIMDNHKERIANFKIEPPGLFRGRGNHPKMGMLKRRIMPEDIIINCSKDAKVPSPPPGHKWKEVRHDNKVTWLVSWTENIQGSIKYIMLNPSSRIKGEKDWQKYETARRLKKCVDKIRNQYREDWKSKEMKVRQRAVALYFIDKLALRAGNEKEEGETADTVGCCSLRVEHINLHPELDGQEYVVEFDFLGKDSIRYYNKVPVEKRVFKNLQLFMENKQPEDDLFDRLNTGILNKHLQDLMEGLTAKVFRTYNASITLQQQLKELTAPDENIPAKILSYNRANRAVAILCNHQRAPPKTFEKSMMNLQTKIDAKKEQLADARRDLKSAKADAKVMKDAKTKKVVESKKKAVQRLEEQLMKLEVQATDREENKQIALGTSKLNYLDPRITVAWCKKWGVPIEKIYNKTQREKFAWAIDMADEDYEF
Outline: (§2)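 pHOT1 plasmid (100 ng) was first relaxed with excess human topo I (3 units) for 30 min at 37 °C in Tris-HCl pH 7.9. Variable compound amounts were then added for a further 30 min at 37 °C. Stopped with EDTA; 1% agarose/TAE gel at 15 V for 15 h, ethidium stain, supercoiled DNA quantified. m-AMSA was the positive control.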

[3] = biological target: DNA topoisomerase 2-alpha (Homo sapiens) (UniProt P11388); assay: Inhibition of human topoisomerase 2alpha-mediated relaxation of supercoiled pBR322 DNA at 100 uM after 30 mins by agarose gel electrophoresis relative to control
Outline: (§3)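 Human topo IIα (1 unit) with 200 ng supercoiled pBR322 in Tris-HCl pH 7.9, 50 mM NaCl, 5 mM MgCl2, 1 mM EDTA, 1 mM ATP, BSA, 30 min at 30 °C. DMSO was matched in the enzyme-only control. Stopped with EDTA; 1% agarose/TAE gel, ethidium stain, supercoiled band quantified by UV imaging. Etoposide was the positive control.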

[4] = Aqueous solubility of the compound at pH 7.8 by UV spectroscopic analysis; type: physicochemical; conditions: aqueous solution; outline: as §1
[5] = Octanol-phosphate buffer partition coefficient, log P of the compound after 5 hrs by shake-flask method; type: physicochemical
Outline: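 Shake-flask method: 100 µL of 0.2 mg/mL stock diluted into 1.9 mL phosphate buffer pH 7.4 plus 2 mL mutually saturated n-octanol, protected from light. Vortexed 3 min, shaken 5 h at 25 °C. Both phases assayed by UV at 272 nm; log P = log([octanol]/[aqueous]), run in triplicate.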

[6] = biological target: T1, DNA topoisomerase 1 (Homo sapiens); assay: Inhibition of human recombinant topoisomerase 1-mediated relaxation of supercoiled pBR322 DNA at 100 uM after 30 mins by agarose gel electrophoresis relative to control
Outline: (§4)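 Recombinant human topo I (0.4 units) with 100 ng supercoiled pBR322, 37 °C for 30 min in Tris-HCl pH 7.9, 150 mM NaCl, 0.1% BSA, 1 mM spermidine, 5% glycerol. Compounds came from 20 mM DMSO stocks, with matched DMSO in the enzyme-only control. Stopped with sarcosyl; 1% agarose/TAE gel, ethidium stain, UV densitometry. Camptothecin was the positive control.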

[7] = biological target: T1, DNA topoisomerase 1 (Homo sapiens); assay: Inhibition of human recombinant topoisomerase 1-mediated relaxation of supercoiled pBR322 DNA at 20 uM after 30 mins by agarose gel electrophoresis relative to control; outline: as §4
[8] = biological target: DNA topoisomerase 2-alpha (Homo sapiens) (UniProt P11388); assay: Inhibition of human topoisomerase 2alpha-mediated relaxation of supercoiled pBR322 DNA at 20 uM after 30 mins by agarose gel electrophoresis relative to control; outline: as §3
[9] = system: NCI-H522; assay: Growth inhibition of human NCI-H522 cells at 10^-5 M after 48 hrs by sulforhodamine B assay; type: functional, cell-based
Outline: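 NCI 60-cell-line primary one-dose screen. Cells were exposed to a single 10^-5 M concentration for 48 h. The end point was sulforhodamine B protein staining, read spectrophotometrically. Results are reported as percent growth of treated cells relative to untreated control cells.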

[10] = system: HCT-116; assay: Growth inhibition of human HCT116 cells at 10^-5 M after 48 hrs by sulforhodamine B assay; type: functional, cell-based
Outline: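 NCI 60-cell-line primary screen. Single concentration of 10^-5 M, 48 h incubation. End point by sulforhodamine B protein staining read spectrophotometrically. Reported as percent growth of treated cells relative to untreated control cells.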

[11] = biological target: T1, DNA topoisomerase 1 (Homo sapiens); assay: Inhibition of human topoisomerase 1-mediated unwinding of pHOT1 plasmid DNA after 30 mins by agarose gel electrophoresis; outline: as §2

Sequence of DNA topoisomerase 2-alpha (Homo sapiens) (P11388 whole entry): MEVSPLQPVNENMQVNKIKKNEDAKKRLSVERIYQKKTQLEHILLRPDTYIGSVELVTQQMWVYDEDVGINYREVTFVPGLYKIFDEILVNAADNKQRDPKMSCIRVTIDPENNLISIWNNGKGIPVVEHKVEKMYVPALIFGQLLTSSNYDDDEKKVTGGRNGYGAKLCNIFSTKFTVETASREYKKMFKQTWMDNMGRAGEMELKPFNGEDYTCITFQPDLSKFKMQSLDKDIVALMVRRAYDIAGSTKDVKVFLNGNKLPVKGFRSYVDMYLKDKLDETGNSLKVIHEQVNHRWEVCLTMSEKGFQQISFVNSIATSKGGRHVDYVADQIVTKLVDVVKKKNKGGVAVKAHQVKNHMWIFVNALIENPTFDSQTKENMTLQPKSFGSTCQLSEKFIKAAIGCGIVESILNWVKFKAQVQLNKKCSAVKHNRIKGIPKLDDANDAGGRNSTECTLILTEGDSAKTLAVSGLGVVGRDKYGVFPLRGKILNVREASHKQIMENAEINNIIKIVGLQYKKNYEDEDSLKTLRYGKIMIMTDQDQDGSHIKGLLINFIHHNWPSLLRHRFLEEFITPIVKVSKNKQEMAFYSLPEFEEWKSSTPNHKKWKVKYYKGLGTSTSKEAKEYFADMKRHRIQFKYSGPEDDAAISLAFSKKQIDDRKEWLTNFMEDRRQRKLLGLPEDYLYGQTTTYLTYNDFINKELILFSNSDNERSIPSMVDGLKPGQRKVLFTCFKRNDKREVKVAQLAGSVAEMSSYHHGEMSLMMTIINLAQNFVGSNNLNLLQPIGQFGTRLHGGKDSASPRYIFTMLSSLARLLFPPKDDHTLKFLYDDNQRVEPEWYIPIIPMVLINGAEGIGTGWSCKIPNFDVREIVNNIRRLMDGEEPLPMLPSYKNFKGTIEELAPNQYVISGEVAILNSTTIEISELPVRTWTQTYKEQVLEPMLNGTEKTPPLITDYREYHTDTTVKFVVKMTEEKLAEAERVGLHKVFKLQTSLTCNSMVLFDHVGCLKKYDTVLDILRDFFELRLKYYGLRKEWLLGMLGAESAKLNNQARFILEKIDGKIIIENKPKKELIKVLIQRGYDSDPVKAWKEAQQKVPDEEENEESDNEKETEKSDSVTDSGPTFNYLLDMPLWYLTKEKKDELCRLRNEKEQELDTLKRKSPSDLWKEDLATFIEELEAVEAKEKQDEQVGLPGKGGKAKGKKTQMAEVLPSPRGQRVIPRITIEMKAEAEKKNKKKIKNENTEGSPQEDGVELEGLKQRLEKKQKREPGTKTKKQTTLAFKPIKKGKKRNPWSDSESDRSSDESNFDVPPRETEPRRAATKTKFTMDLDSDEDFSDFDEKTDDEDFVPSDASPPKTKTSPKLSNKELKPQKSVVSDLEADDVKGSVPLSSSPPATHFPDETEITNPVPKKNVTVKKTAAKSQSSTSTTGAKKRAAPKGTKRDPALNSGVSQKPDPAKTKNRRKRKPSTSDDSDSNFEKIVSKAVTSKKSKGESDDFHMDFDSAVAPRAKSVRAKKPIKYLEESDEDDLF

SMILES | solubility [1] [µg/mL] | inhibition [2] | inhibition [3] [%] | solubility [4] [µg/mL] | logP at 5 h [5] | inhibition [6] [%] | inhibition [7] [%] | inhibition [8] [%] | growth inhibition (GI) [9] | growth inhibition (GI) [10] | inhibition [11]
O=C(CN1CCN(c2cc3c(cc2F)c(=O)c(C(=O)O)cn3C2CC2)CC1)Nc1ccc(C(=O)/C=C/c2ccc3c(c2)OCO3)cc1 | 2.66 (≈ 4.17 µM) | inactive | 85.7 | 2.24 (≈ 3.51 µM) | 0.562 | 91.3 | 25.9 | 43.8 |  |  | 
COc1ccc(/C=C/C(=O)c2ccc(NC(=O)CN3CCN(c4cc5c(cc4F)c(=O)c(C(=O)O)cn5C4CC4)CC3)cc2)cc1 | 2.98 (≈ 4.77 µM) | inactive | 84.3 | 2.42 (≈ 3.87 µM) | 0.684 | 67.6 | 25.3 | 49.6 | Active | Active | 
COc1cc(NS(C)(=O)=O)ccc1Nc1c2ccccc2nc2ccccc12 |  |  |  |  |  |  |  |  |  |  | Dose-dependent effect
O=C(CN1CCN(c2cc3c(cc2F)c(=O)c(C(=O)O)cn3C2CC2)CC1)Nc1ccc(C(=O)/C=C/c2cccc([N+](=O)[O-])c2)cc1 | 30.7 (≈ 47.9 µM) |  | 82.8 | 27.4 (≈ 42.9 µM) | -0.0812 | 90.5 | 11.1 | 8.8 |  |  | 
O=C(CN1CCN(c2cc3c(cc2F)c(=O)c(C(=O)O)cn3C2CC2)CC1)Nc1ccc(C(=O)/C=C/c2ccccc2Cl)cc1 | 2.45 (≈ 3.89 µM) |  | 66.7 | 2.12 (≈ 3.37 µM) | 1.29 | 70.8 | 4.2 | 21.3 |  |  | 
Cc1ccc(/C=C/C(=O)c2ccc(NC(=O)CN3CCN(c4cc5c(cc4F)c(=O)c(C(=O)O)cn5C4CC4)CC3)cc2)c(C)c1 | 2.12 (≈ 3.4 µM) |  | 78.9 | 2.07 (≈ 3.32 µM) | 1.47 | 85.1 | 11 | 29.4 |  |  | 
COc1ccc(/C=C/C(=O)c2ccc(NC(=O)CN3CCN(c4cc5c(cc4F)c(=O)c(C(=O)O)cn5C4CC4)CC3)cc2)cc1OC | 0.75 (≈ 1.15 µM) |  | 9 | 0.68 (≈ 1.04 µM) | 1.46 | 73.2 | 2.5 |  |  |  | 
O=C(CN1CCN(c2cc3c(cc2F)c(=O)c(C(=O)O)cn3C2CC2)CC1)Nc1ccc(C(=O)/C=C/c2cccc(Cl)c2)cc1 | 34.4 (≈ 54.7 µM) |  | 52.9 | 29.7 (≈ 47.3 µM) | 0.302 | 68.8 | 3.1 | 24.6 |  |  | 
O=C(CN1CCN(c2cc3c(cc2F)c(=O)c(C(=O)O)cn3C2CC2)CC1)Nc1ccc(C(=O)/C=C/c2ccc(Cl)cc2)cc1 | 2.77 (≈ 4.4 µM) |  | 27.7 | 2.23 (≈ 3.54 µM) | 0.47 | 67.5 | 0.4 |  | Active | Active | 
